Screening results deposited in PubChem by Broad Institute.
The entries come from a sample that favours hits as a whole.
IDH1 R132H inh = inhibitors of IDH1 R132H reductase, primary screen, biochemical, plate reader, single point; 70,000 tested, 0.18% active; diaphorase/resazurin fluorescence, 60 min; inhibition, % at 10 µM; Isocitrate dehydrogenase [NADP] cytoplasmic (Homo sapiens), O75874; in the data active = inhibition above about 34%; inconclusive = no clear call, values can overlap the other calls; inactive = below about 11%
Target sequence (O75874 whole entry R132H): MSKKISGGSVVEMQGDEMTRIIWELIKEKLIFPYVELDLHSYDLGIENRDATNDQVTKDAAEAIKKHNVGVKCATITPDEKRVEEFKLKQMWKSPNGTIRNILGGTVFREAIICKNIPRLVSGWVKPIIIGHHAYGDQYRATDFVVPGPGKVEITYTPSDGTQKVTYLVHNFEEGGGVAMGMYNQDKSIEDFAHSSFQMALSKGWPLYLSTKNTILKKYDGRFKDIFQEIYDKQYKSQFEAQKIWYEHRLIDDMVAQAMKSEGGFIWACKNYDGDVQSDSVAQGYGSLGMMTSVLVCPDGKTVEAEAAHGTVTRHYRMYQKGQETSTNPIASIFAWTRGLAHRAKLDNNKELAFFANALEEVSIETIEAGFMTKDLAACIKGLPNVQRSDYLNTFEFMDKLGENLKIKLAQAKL
T cruzi growth-1 = T. cruzi intracellular proliferation inhibitors, primary screen, cell-based, beta-gal Tulahuen parasites, NIH3T3 host, luminescence; AID 624255, 2012; T. cruzi beta-gal in NIH3T3, GalScreen luminescence, 90 h; inhibition, % at 8.34 µM; 77,000 tested, 5.9% active;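 active = mean inhibition above about 93%, with at least 55% of replicates each passing it, limit read from the data, passing the limit was not always enough; inconclusive = only one of those two conditions holds; inactive = neither condition holds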
KDM4C inh = inhibitors of GASC-1 (KDM4C) histone demethylase, primary screen, biochemical, single concentration HTS; inhibition, % at 12.5 µM; 96,000 tested, 0.15% active; Lysine-specific demethylase 4C (Homo sapiens), Q9H3R0; GST-KDM4C 2-372, H3K9me3 peptide, LANCE TR-FRET;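 active = mean replicate inhibition above about 25%, with at least 55% of replicates also reaching it, limit read from the data, passing the limit was not always enough; inconclusive = only one of those two conditions met; inactive = neither condition met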
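System – N-terminal GST-fused human GASC-1 (KDM4C) fragment, residues 2-372 · Input – enzyme final amount 10 nM · Technique – LANCE TR-FRET, Eu antibody, ULight-streptavidin, EDTA, ex 340 nm, em 618/671 nm · Medium – HEPES buffer, pH 7.5, plus ascorbate · Incubation – enzyme reaction 30 min, then detection 60 min, both room temperature · Reagent – H3K9me3 peptide with Fe(II)/2OG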
T cruzi growth-2 = T. cruzi intracellular proliferation inhibitors, confirmation, cell-based, NIH3T3 host, beta-gal parasite, luminescence, cherry-pick | shares compounds with T cruzi growth-1 | T. cruzi beta-gal in NIH3T3, GalScreen luminescence, 90 h | inhibition, % at 8.35 µM | 5,600 tested, 72% active;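 active = mean replicate inhibition above about 95% and at least 55% of replicates individually reaching it, limit read from the data; inconclusive = only one of the two criteria is met; inactive = neither criterion is met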
T cruzi growth-3 = inhibitors of intracellular T. cruzi replication, confirmation, NIH3T3 host cells, beta-gal parasites, cherry-pick, set 2; 5,600 tested, 21% active; shares compounds with T cruzi growth-1; inhibition, % at 2.09 µM; T. cruzi beta-gal in NIH3T3, GalScreen luminescence, 90 h;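 active = mean inhibition above about 95%, with at least 55% of replicates also reaching it, limit read from the data; inconclusive = meets just one of the two conditions; inactive = meets neither condition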
NIH3T3 tox = cytotoxicity in mouse NIH/3T3 fibroblasts, confirmation, cytotoxicity control for T. cruzi proliferation inhibitor project, cell-based, cherry-pick, single point. cytotoxicity (signal decrease), % at 8.35 µM. 5,600 tested, 14% active. shares compounds with T cruzi growth-1. AID 651742, 2012. NIH/3T3 viability, CellTiter-Glo ATP luminescence, 90 h;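 active = mean signal decrease across replicates above about 35% based on untreated-well scatter, with enough replicates individually passing, limit read from the data; inconclusive = no rule stated though some were filed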
3T3 cytotox 2 = NIH/3T3 fibroblast cytotoxicity, confirmation, cytotoxicity control, cell-based, cherry-pick, single point, set 2; shares compounds with T cruzi growth-1; NIH/3T3 viability, CellTiter-Glo ATP luminescence, 90 h; inhibition, % at 24.9 µM; 5,600 tested, 56% active; AID 651744, 2012;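 active = mean loss of cell viability signal at or above a set limit, and enough replicates individually reaching it; inconclusive = meets only the mean limit or only the replicate share; inactive = meets neither condition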
A number is an active result; – = inactive; ? = inconclusive; · = not tested or not shown; ! = repeats disagree.

SMILES | IDH1 R132H inh | T cruzi growth-1 | KDM4C inh | T cruzi growth-2 | T cruzi growth-3 | NIH3T3 tox | 3T3 cytotox 2
Cc1c(Br)c(C(F)(F)F)nn1CC(=O)Nc1cc(Oc2cccnc2)cc([N+](=O)[O-])c1 | – | · | · | · | · | · | ·
CCCC#Cc1ccc2c(c1)O[C@@H](CN(C)S(=O)(=O)c1cccc(F)c1)[C@H](C)CN([C@@H](C)CO)S2(=O)=O | – | 124 | – | 106 | 108 | – | 67
CCCN(C)C[C@H]1Oc2ncc(-c3ccccc3)cc2C(=O)N([C@@H](C)CO)C[C@H]1C | – | · | · | · | · | · | ·
C[C@H](CO)N1C[C@H](C)[C@H](CN(C)Cc2ccc(C(F)(F)F)cc2)OCc2cn(nn2)CCCC1=O | – | ? | – | – | – | – | –
Cc1cccc(-c2ccc([C@@H]3[C@H](CO)N4CCCCN(CCC(F)(F)F)C[C@@H]34)cc2)c1 | · | – | – | · | · | · | ·
O=C(Nc1ccc(-c2ccccc2)cc1)[C@@H]1[C@@H](CO)[C@@H]2Cn3c(cccc3=O)[C@H]1N2Cc1ccccc1 | · | – | – | · | · | · | ·
C[C@H](CO)N1C[C@H](C)[C@@H](CN(C)S(=O)(=O)c2ccccc2F)Oc2cc(C#Cc3ccccc3)ccc2S1(=O)=O | – | 123 | – | 107 | 116 | – | ?
CC(C)c1cn(CC[C@@H]2CC[C@@H](NS(=O)(=O)c3ccccc3)[C@H](CO)O2)nn1 | – | – | – | · | · | · | ·
CS(=O)(=O)N(CC(=O)NC1CCCCC1)c1ccc2c3c(cccc13)CC2 | – | · | · | · | · | · | ·
OC[C@@H]1[C@H](c2ccc(Br)cc2)[C@@H]2CN(Cc3cncnc3)CCCCN12 | · | 96 | – | – | – | – | –
COc1cccc(CNC(=O)[C@H]2[C@H](CO)[C@H]3Cn4c(cccc4=O)[C@@H]2N3C(=O)C2CCCCC2)c1 | · | 157.3 | – | – | – | – | –
CCN(C[C@H]1N[C@H](CO)[C@H]1c1ccc(C2=CCCC2)cc1)C(=O)c1ccncc1 | · | 104.2 | – | – | – | – | –
CN(C)C(=O)c1cccc(-c2ccc3c(c2)[C@H]2[C@H](CCN2C(=O)c2ccccc2F)[C@H](CO)N3)c1 | · | 99.3 | – | 103.4 | – | – | –
COc1ccc(C#Cc2ccc3c(c2)[C@H]2[C@H](CCN2C(=O)CN2CCOCC2)[C@H](CO)N3C)cc1 | · | 99 | – | 111 | – | – | 27
C[C@H](CO)N1C[C@H](C)[C@H](CN(C)C(=O)Nc2ccc(F)cc2)OCCCC[C@H](C)Oc2ccc(NC(=O)Nc3ccc(C(F)(F)F)cc3)cc2C1=O | – | 98 | – | – | 109 | – | –
O=C(Cc1ccccn1)N[C@H]1CC[C@@H](CCNS(=O)(=O)c2cccc(F)c2)O[C@@H]1CO | – | 101 | – | – | – | – | –
C[C@@H]1CCCCO[C@@H](CN(C)S(=O)(=O)c2ccc(F)cc2)[C@@H](C)CN([C@H](C)CO)C(=O)c2cc(NS(=O)(=O)c3ccc(F)cc3)ccc2O1 | · | – | – | · | · | · | ·
C[C@@H]1CN([C@@H](C)CO)C(=O)c2cc(NC(=O)NC3CCCCC3)ccc2O[C@@H](C)CCCCO[C@H]1CN(C)C(=O)CCC(F)(F)F | · | – | – | · | · | · | ·
C[C@@H]1CN([C@H](C)CO)C(=O)c2cc(NC(=O)Nc3ccc(F)cc3)ccc2O[C@@H](C)CCCCO[C@H]1CN(C)Cc1ccc2c(c1)OCO2 | – | – | – | · | · | · | ·
CCCNC(=O)[C@@H]1N[C@@H]2c3ccc(-c4cccc(F)c4)c(=O)n3C[C@@H]2[C@H]1CO | · | – | – | · | · | · | ·
C[C@H](CO)N1C[C@H](C)[C@@H](CN(C)C(=O)Nc2ccc(F)cc2)Oc2ccc(NC(=O)Cc3cn(C)c4ccccc34)cc2C1=O | – | – | – | · | · | · | ·
O=C(NCC[C@H]1CC[C@H](NC(=O)C2CC2)[C@H](CO)O1)c1cnccn1 | – | · | – | · | · | · | ·
CCCC#Cc1ccc([C@@H]2[C@@H](CO)N3CCCCN(Cc4ccncc4)C[C@H]23)cc1 | · | 108.7 | – | 98.3 | – | 35.0 | 66.8
CC(C)NC[C@H]1[C@@H](c2ccc(C3=CCCC3)cc2)[C@@H](CO)N1C(=O)CC1CC1 | · | · | – | · | · | · | ·
C[C@@H]1CN([C@H](C)CO)C(=O)c2cccc(NC(=O)Nc3ccc(F)cc3)c2O[C@H]1CN(C)Cc1ccc(Cl)c(Cl)c1 | · | – | – | · | · | · | ·
SMILES | IDH1 R132H inh | T cruzi growth-1 | KDM4C inh | T cruzi growth-2 | T cruzi growth-3 | NIH3T3 tox | 3T3 cytotox 2
O=C(C[C@@H]1C[C@@H]2c3cc(NS(=O)(=O)c4ccccc4)ccc3O[C@@H]2[C@H](CO)O1)N1CCCCC1 | – | 104 | – | – | – | – | –
CCOC(=O)c1c(CSc2cccc3cccnc23)nc2c3ccccc3ccn12 | – | · | · | · | · | · | ·
C[C@@H]1CN([C@@H](C)CO)S(=O)(=O)c2ccc(Br)cc2O[C@H]1CN(C)Cc1ccncc1 | · | 100.8 | · | 102.1 | 98.6 | – | –
OC[C@@H]1[C@H](c2ccc(/C=C/c3ccccc3)cc2)[C@H]2CN(CCC(F)(F)F)CCCCN12 | · | 101.5 | · | – | 106.8 | 73.1 | 105.2
CN1c2ccc(-c3cccc(C#N)c3)cc2[C@H]2[C@H](CCN2C(=O)C2CC2)[C@@H]1CO | · | · | – | · | · | · | ·
CC(C)(O)C#Cc1ccc([C@H]2[C@H](CO)N3CCCCN(C(=O)c4ccncc4)C[C@@H]23)cc1 | · | – | – | · | · | · | ·
C[C@@H]1CN([C@H](C)CO)C(=O)c2cc(NC(=O)Nc3ccc4c(c3)OCO4)ccc2O[C@@H](C)CCCCO[C@H]1CN(C)S(=O)(=O)c1ccc(F)cc1 | · | – | – | · | · | · | ·
O=C(c1cccc(F)c1)N1CCCCN2[C@H](CO)[C@H](c3ccc(-c4ccc(F)cc4)cc3)[C@@H]2C1 | · | 110.6 | · | 110.4 | 95.5 | – | 64.8
CO[C@H]1CN(C)C(=O)c2cc(NS(=O)(=O)c3ccccc3F)ccc2OC[C@H](C)NC[C@@H]1C | – | – | – | · | · | · | ·
